Where “and” joins values, the source holds several entries; their conditions need not be identical. Equal values may be shown once.
System: HEK-293T
Assay: Multiplex assay against HEK293T
Type: toxicity, cell-based
Conditions: human
Outline: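 Live cells were stained at seeding with Hoechst33342, BioTracker Green Microtubule Cytoskeleton Dye, MitoTracker Red and Annexin V Alexa Fluor 680. Following compound addition, they were imaged on a CQ1 microscope at 37°C and 5% CO2 and gated by CellPathfinder machine learning into Hoechst high-intensity objects or normal cells, with normal cells split into healthy, pyknosed or fragmented nuclei and pyknosed cells into mitotic or apoptotic. Tubulin, mitochondrial-mass and membrane-permeability phenotypes are per cents of healthy-nucleus cells.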

[1] = 12 h, 1 µM, compound concentration 1 uM
[2] = 12 h, 10 µM, compound concentration 10 uM
[3] = 24 h, 1 µM, compound concentration 1 uM
[4] = 24 h, 10 µM, compound concentration 10 uM
[5] = 48 h, 1 µM, compound concentration 1 uM
[6] = 48 h, 10 µM, compound concentration 10 uM

## CN(C)c1ccnc2sc3c(=O)n(N4CCCCCC4)cnc3c12
[1]
  Population Apoptotic (%): 45% and 51%
  Population Fragmented Nuclei (%): 9% and 5%
  Population Healthy Nuclei (%): 76% and 82%
  Population Hoechst High Intensity Objects (%): 4% and 8%
  Population Membrane Permeable-Phenotype (%): 1% and 0%
  Population Mitochondria Different-Phenotype (%): 50% and 67%
  Population Mitotic Cells (%): 54% and 48%
  Population Normal (%): 95% and 91%
  Population Pyknosed Nuclei (%): 13% and 12%
  Population Tubulin-Different-Phenotype (%): 43% and 25%
  Total Cell Count: 360 and 335
[2]
  Population Apoptotic (%): 36% and 59%
  Population Fragmented Nuclei (%): 4% and 9%
  Population Healthy Nuclei (%): 81% and 72%
  Population Hoechst High Intensity Objects (%): 10% and 13%
  Population Membrane Permeable-Phenotype (%): 0%
  Population Mitochondria Different-Phenotype (%): 78% and 76%
  Population Mitotic Cells (%): 63% and 40%
  Population Normal (%): 89% and 86%
  Population Pyknosed Nuclei (%): 14% and 17%
  Population Tubulin-Different-Phenotype (%): 79% and 59%
  Total Cell Count: 387 and 308
[3]
  Population Apoptotic (%): 30% and 25%
  Population Fragmented Nuclei (%): 10% and 7%
  Population Healthy Nuclei (%): 76% and 84%
  Population Hoechst High Intensity Objects (%): 4% and 5%
  Population Membrane Permeable-Phenotype (%): 1% and 0%
  Population Mitochondria Different-Phenotype (%): 27% and 51%
  Population Mitotic Cells (%): 70% and 74%
  Population Normal (%): 95% and 94%
  Population Pyknosed Nuclei (%): 12% and 7%
  Population Tubulin-Different-Phenotype (%): 24% and 22%
  Total Cell Count: 510 and 470
[4]
  Population Apoptotic (%): 42% and 66%
  Population Fragmented Nuclei (%): 7% and 10%
  Population Healthy Nuclei (%): 76% and 74%
  Population Hoechst High Intensity Objects (%): 8% and 13%
  Population Membrane Permeable-Phenotype (%): 0%
  Population Mitochondria Different-Phenotype (%): 80% and 75%
  Population Mitotic Cells (%): 57% and 33%
  Population Normal (%): 91% and 86%
  Population Pyknosed Nuclei (%): 16% and 15%
  Population Tubulin-Different-Phenotype (%): 71% and 53%
  Total Cell Count: 428 and 359
[5]
  Population Apoptotic (%): 27% and 20%
  Population Fragmented Nuclei (%): 13% and 11%
  Population Healthy Nuclei (%): 78% and 82%
  Population Hoechst High Intensity Objects (%): 2% and 3%
  Population Membrane Permeable-Phenotype (%): 0% and 2%
  Population Mitochondria Different-Phenotype (%): 23% and 31%
  Population Mitotic Cells (%): 72% and 80%
  Population Normal (%): 97% and 96%
  Population Pyknosed Nuclei (%): 7% and 6%
  Population Tubulin-Different-Phenotype (%): 14% and 15%
  Total Cell Count: 721 and 663
[6]
  Population Apoptotic (%): 70% and 57%
  Population Fragmented Nuclei (%): 15% and 11%
  Population Healthy Nuclei (%): 72% and 75%
  Population Hoechst High Intensity Objects (%): 8% and 6%
  Population Membrane Permeable-Phenotype (%): 0%
  Population Mitochondria Different-Phenotype (%): 66% and 63%
  Population Mitotic Cells (%): 29% and 42%
  Population Normal (%): 91% and 93%
  Population Pyknosed Nuclei (%): 12%
  Population Tubulin-Different-Phenotype (%): 54% and 45%
  Total Cell Count: 497 and 450

From ChEMBL document CHEMBL5724801, “EUbOPEN Chemogenomics Library - Multiplex” (2024)
